Consider 7 compounds from ChEMBL document CHEMBL1287789, “4-deoxy-4-fluoro-xyloside derivatives as inhibitors of glycosaminoglycan biosynthesis” (Bioorg Med Chem Lett, 2010).

Calls of active or inactive are those of the source. The calls are words filed in the database; no cut-off is given here.

For data set [1], the species on record is Bos taurus. The data set is described as follows: Inhibition of glycosaminoglycan biosynthesis in BLMVEC assessed as [3H]glucosamine incorporation at 300 uM after 24 hrs by liquid scintillation counting. The data set is classed as functional. A digest of the protocol: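 Cells seeded at 2 × 10⁵/well and grown 24 h at 37 °C, then switched to DMEM with 1 mM glucose and 10% dialyzed FBS. Treated 24 h with 300 µM compound (from 30 mM DMSO stock) or DMSO alone, with ³H-glucosamine. Pronase digest overnight at 37 °C; GAGs bound to DEAE-Sepharose, washed at pH 6.0 with 0.1 M NaCl, eluted with 1 M NaCl; eluate radioactivity by scintillation counting.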

Data set [2] is described as follows: Cytotoxicity against BLMVEC assessed as cell viability at <=300 uM after 24 hrs by celltiter blue assay. The note with it: cattle. Set-up: species or system Bos taurus. An outline of the steps: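 Bovine lung microvascular endothelial cells seeded at 2.5 × 10⁴ cells/well in duplicate, Ham's F-12 with 10% FBS. Exposed to DMSO (control) or compound at 0.1, 0.3 and 1.0 mM for 24 h at 37 °C; 3% H₂O₂ as control. CellTiter-Blue added for 2 h, stopped with 3% SDS, fluorescence read at ex 560/em 590 nm.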
Background: Alamar Blue is a resazurin reagent that responds to reducing activity.

Data set [3] is filed under the species Bos taurus. Put plainly: Inhibition of glycosaminoglycan biosynthesis in BLMVEC assessed as [3H]-labeled-GAG chains by anion exchange chromatography. The note with it: dose or concentration not given here. The data set is classed as functional. An outline of the steps: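 ³H-glucosamine-labelled GAG chains from cells given 300 µM compound or DMSO for 24 h were run on DEAE-HPLC. Elution over 80 min with a 0.2–1 M NaCl linear gradient, monitored by an in-line radiometric detector; heparan sulfate and chondroitin sulfate resolved as separate peaks between 20 and 50 min.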

Consider `O[C@@H]1[C@@H](O)[C@H](n2cc(COc3ccc(F)cc3)nn2)OC[C@H]1F`, for which, in the data set filed under Bos taurus [1], the inhibition (as a rule, the relative decrease from the control value, in per cent) was “Active”. Also, in data set [2], the Activity result was “Non-toxic”.
For the compound `O[C@@H]1[C@@H](O)[C@@H](n2cc(COCc3ccc4ccccc4c3)nn2)OC[C@H]1F`, the inhibition result in the data set listed under Bos taurus [1] is “Active”. The Activity result in data set [2] is “Non-toxic”.
The like results for `O[C@@H]1[C@@H](O)[C@H](n2cc(COCc3ccc4ccccc4c3)nn2)OC[C@H]1F` were, in that order, “inactive” and “Non-toxic”.
Consider `O=[N+]([O-])c1ccc(OCc2cn([C@H]3OC[C@@H](F)[C@H](O)[C@H]3O)nn2)cc1`, for which the inhibition in the data set filed under Bos taurus [1] and in the data set listed under Bos taurus [3] was 80% each time. In data set [2], the Activity entry is given as “Non-toxic”.
As for `O[C@@H]1[C@@H](O)[C@@H](n2cc(COc3ccc(F)cc3)nn2)OC[C@H]1F`, the inhibition result in the data set filed under Bos taurus [1] is “Active”. Further, the Activity entry in data set [2] is “Non-toxic”.
Turning to `O=[N+]([O-])c1ccc(OCc2cn([C@@H]3OC[C@@H](F)[C@H](O)[C@H]3O)nn2)cc1`, the inhibition in the data set filed under Bos taurus [1] and in the data set listed under Bos taurus [3] was 80% each time. For the same compound, the Activity result in data set [2] is “Non-toxic”.
On to `O[C@@H]1[C@@H](O)[C@@H](n2cc(-c3ccc4ccccc4c3)nn2)OC[C@H]1F`, for which, in the data set listed under Bos taurus [1], the inhibition result was “Active”. For the same compound, the Activity entry in data set [2] is “Non-toxic”.
